Measurements from ChEMBL document CHEMBL3286182, “4-aminoquinolone piperidine amides: noncovalent inhibitors of DprE1 with long residence time and potent antimycobacterial activity” (J Med Chem, 2014).
Converted amounts (≈) assume the structure as drawn. The source made the active and inactive calls. No cut-off for these calls is given here.

Legend:
Cytochrome P450 2C9 = Cytochrome P450 2C9 (Homo sapiens, UniProt P11712); assay: Inhibition of CYP2C9 (unknown origin); format: ADME
How it was run: (§1)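 CYP inhibition IC50 measured on isoforms CYP3A4, CYP2D6, CYP2C9, CYP2C19 and CYP1A2.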

[1] = Elimination half life in Wistar rat at 10 mg/kg, po; format: ADME, organism-based; design: dose 10 mg/kg, route oral; details: in vivo, read-out: beta t1/2 (converted)
How it was run: (§2)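 Male Wistar rats given a single dose, 2 mg/kg intravenously or 10 mg/kg orally. Plasma concentration followed over time, n = 2 per compound. Parameters taken from the plasma curves: C0 (iv), Cmax (oral), AUC0−∞, elimination half-life, plasma clearance, Vss and oral bioavailability.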

[2] = test system: Mycobacterium tuberculosis; assay: Antimycobacterial activity against Mycobacterium tuberculosis H37Rv under hypoxic condition after 6 days by resazurin assay; format: functional
Streptococcus pneumoniae = assay: Antimicrobial activity against Streptococcus pneumoniae ARC548 at 100 uM; format: functional, organism-based
How it was run: (§3)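 Nonmycobacterial panel of Candida albicans, Gram-negative and Gram-positive pathogens.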

Klebsiella pneumoniae = assay: Antimicrobial activity against Klebsiella pneumoniae ARC1865 at 100 uM; format: functional, organism-based; how it was run: as §3
Haemophilus influenzae [3] = assay: Antimicrobial activity against Haemophilus influenzae ARC158 at 100 uM; format: functional, organism-based; how it was run: as §3
Escherichia coli [4] = assay: Antimicrobial activity against Escherichia coli ARC523 at 100 uM; format: functional, organism-based; how it was run: as §3
[5] = Oral bioavailability in Wistar rat at 10 mg/kg; format: ADME, organism-based; details: in vivo; how it was run: as §2
Cytochrome P450 1A2 = biological target: T1, Cytochrome P450 1A2 (Homo sapiens, UniProt P05177); assay: Inhibition of CYP1A2 (unknown origin); format: ADME; how it was run: as §1
T1 sequence (P05177 whole entry): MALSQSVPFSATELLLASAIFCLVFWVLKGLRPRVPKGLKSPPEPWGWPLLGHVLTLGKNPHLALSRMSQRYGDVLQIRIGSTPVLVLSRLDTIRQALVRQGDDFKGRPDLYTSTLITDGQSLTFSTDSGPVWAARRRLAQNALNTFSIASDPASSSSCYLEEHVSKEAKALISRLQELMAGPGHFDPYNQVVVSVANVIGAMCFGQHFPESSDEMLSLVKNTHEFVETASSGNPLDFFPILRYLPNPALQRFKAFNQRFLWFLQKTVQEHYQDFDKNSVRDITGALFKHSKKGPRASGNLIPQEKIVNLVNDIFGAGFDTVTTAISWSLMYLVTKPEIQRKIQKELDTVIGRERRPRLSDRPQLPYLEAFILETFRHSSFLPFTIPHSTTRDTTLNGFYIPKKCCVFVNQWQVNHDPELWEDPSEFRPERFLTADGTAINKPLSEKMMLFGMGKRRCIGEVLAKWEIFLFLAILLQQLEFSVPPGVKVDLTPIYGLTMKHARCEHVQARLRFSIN

[6] = Intrinsic clearance in rat cryopreserved hepatocytes assessed per 10^6 cells at 1 uM up to 120 mins by LC-MS/MS analysis; format: ADME, cell-based, Hepatocyte; details: read-out: CLH
[7] = Solubility of the compound in 0.1 M phosphate buffer at pH 7.4 after 24 hrs by UV and MS analysis; format: physicochemical
Staphylococcus aureus = assay: Antimicrobial activity against Staphylococcus aureus ARC517 at 100 uM; format: functional, organism-based; how it was run: as §3
[8] = test system: Mycobacterium tuberculosis; assay: Antimycobacterial activity against Mycobacterium tuberculosis H37Rv after 5 days by standard microdilution method; format: functional; details: 120 h
[9] = AUC (0 to infinity) in Wistar rat at 10 mg/kg, po; format: ADME, organism-based; design: time infinity, dose 10 mg/kg, route oral; details: plasma; how it was run: as §2
Pseudomonas aeruginosa [10] = assay: Antimicrobial activity against Pseudomonas aeruginosa ARC546 at 100 uM; format: functional, organism-based; how it was run: as §3
[11] = test system: Mycolicibacterium smegmatis; assay: Antimicrobial activity against Mycobacterium smegmatis ATCC 607 at 100 uM; format: functional, organism-based
[12] = Elimination half life in Wistar rat at 2 mg/kg, iv; format: ADME, organism-based; design: dose 2 mg/kg, route intravenous; details: in vivo, read-out: beta t1/2 (converted); how it was run: as §2
[13] = test system: Mycolicibacterium smegmatis; assay: Antimicrobial activity against Mycobacterium smegmatis mc2155 at 100 uM; format: functional, organism-based; details: str. MC2 155
[14] = Permeability of the compound from basolateral to apical side in human Caco2 cells; format: ADME, cell-based; details: Caco-2, read-out: permeability
[15] = Fraction unbound in human plasma at 20 uM after 18 hrs by equilibrium dialysis method; format: ADME, cell-free
Cytochrome P450 2D6 = Cytochrome P450 2D6 (Homo sapiens, UniProt P10635); assay: Inhibition of CYP2D6 (unknown origin); format: ADME; how it was run: as §1
[16] = Permeability of the compound from apical to basolateral side in human Caco2 cells; format: ADME, cell-based; details: Caco-2, read-out: permeability
Pseudomonas aeruginosa [17] = assay: Antimicrobial activity against Pseudomonas aeruginosa ARC545 at 100 uM; format: functional, organism-based; how it was run: as §3
Haemophilus influenzae [18] = assay: Antimicrobial activity against Haemophilus influenzae ARC446 at 100 uM; format: functional, organism-based; how it was run: as §3
[19] = Initial plasma concentration in Wistar rat at 2 mg/kg, iv; format: ADME, organism-based; design: dose 2 mg/kg, route intravenous; how it was run: as §2
[20] = Clearance in Wistar rat at 2 mg/kg, iv; format: ADME, organism-based; design: dose 2 mg/kg, route intravenous; details: in vivo; how it was run: as §2
Cytochrome P450 2C19 = Cytochrome P450 2C19 (Homo sapiens, UniProt P33261); assay: Inhibition of CYP2C19 (unknown origin); format: ADME; how it was run: as §1
[21] = Cytotoxicity against human A549 cells after 72 hrs by resazurin based fluorescence assay; format: cell-based; details: read-out: MIC
How it was run: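 Cytotoxicity read as MMIC, the MIC on the A549 cell line.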

Candida albicans = assay: Antimicrobial activity against Candida albicans ARC527 at 100 uM; format: functional, organism-based; how it was run: as §3
[22] = Cmax in Wistar rat at 10 mg/kg, po; format: ADME, organism-based; design: dose 10 mg/kg, route oral; details: in vivo; how it was run: as §2
[23] = Octanol-water partition coefficient, log D of the compound by shake-flask method; format: physicochemical
[24] = Volume of distribution at steady state in Wistar rat at 2 mg/kg, iv; format: ADME, organism-based; design: dose 2 mg/kg, route intravenous; details: in vivo, read-out: Vdss; how it was run: as §2
Escherichia coli [25] = assay: Antimicrobial activity against Escherichia coli ARC524 at 100 uM; format: functional, organism-based; how it was run: as §3
[26] = Intrinsic clearance in human liver microsomes at 1 uM up to 30 mins by LC-MS/MS analysis; format: ADME; details: read-out: CLH
[27] = Inhibition of Mycobacterium smegmatis recombinant DprE1 using farnesylphosphoryl-beta-D-ribofuranose as substrate assessed as conversion of amplex red to resorufin after 30 mins; design: species or system Mycolicibacterium smegmatis
How it was run: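 Msm DprE1 (thioredoxin-6His fusion of Msm Rv3790) at 75 nM, preincubated 30 min with 10 μM FAD. Buffer: 50 mM glycylglycine pH 8.5, 200 mM potassium glutamate, 0.002% Brij-35, 2% DMSO, 25 °C. Started with 300 μM farnesylphosphoryl-β-D-ribofuranose, 0.01 mg/mL HRP and 50 μM Amplex Red.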

Adenosine receptor A1 = biological target: T2, Adenosine receptor A1 (Homo sapiens, UniProt P30542); assay: Inhibition of adenosine A1 receptor (unknown origin)
T2 sequence (P30542 whole entry): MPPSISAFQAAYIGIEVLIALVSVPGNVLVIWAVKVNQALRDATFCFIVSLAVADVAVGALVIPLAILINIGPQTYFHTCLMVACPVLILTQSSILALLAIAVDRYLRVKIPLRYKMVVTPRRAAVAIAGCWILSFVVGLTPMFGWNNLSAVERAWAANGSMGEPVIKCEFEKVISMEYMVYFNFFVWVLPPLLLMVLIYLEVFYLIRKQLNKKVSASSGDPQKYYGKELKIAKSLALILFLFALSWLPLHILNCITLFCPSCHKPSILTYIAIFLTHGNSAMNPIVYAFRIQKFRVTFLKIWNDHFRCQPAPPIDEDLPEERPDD
How it was run: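 Secondary pharmacology panel of binding, enzyme and functional assays covering 24 molecular targets. Activity recorded as a defined Ki/IC50/EC50.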

[28] = AUC (0 to infinity) in Wistar rat at 2 mg/kg, iv; format: ADME, organism-based; design: dose 2 mg/kg, route intravenous, time infinity; details: plasma; how it was run: as §2
[29] = biological target: Voltage-gated inwardly rectifying potassium channel KCNH2 (Homo sapiens, UniProt Q12809); assay: Inhibition of human ERG by medium-throughput electrophysiology
Cytochrome P450 3A4 = Cytochrome P450 3A4 (Homo sapiens, UniProt P08684); assay: Inhibition of CYP3A4 (unknown origin); format: ADME; how it was run: as §1
[30] = test system: Mycolicibacterium smegmatis; assay: Ratio of IC50 for Mycobacterium smegmatis DprE1 Y321H mutant to IC50 for Mycobacterium smegmatis recombinant wild type DprE1
How it was run: (§4)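 Recombinant M. smegmatis DprE1 (thioredoxin-6His fusion), wild type or Y321H, 75 nM. Enzyme was preincubated 30 min in FAD assay mix: 50 mM glycylglycine pH 8.5, 200 mM potassium glutamate, 10 μM FAD, 0.002% Brij-35, 2% DMSO. Reaction was started with 300 μM farnesylphosphoryl-β-D-ribofuranose, 0.01 mg/mL HRP and 50 μM amplex red at 25 °C.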

[31] = Inhibition of Mycobacterium smegmatis DprE1 Y321H mutant using farnesylphosphoryl-beta-D-ribofuranose as substrate assessed as conversion of amplex red to resorufin after 30 mins; design: species or system Mycolicibacterium smegmatis; how it was run: as §4
[32] = test system: Mycobacterium tuberculosis; assay: Antimycobacterial activity against Mycobacterium tuberculosis over expressing DprE1 after 5 days by standard microdilution method; format: functional; details: 120 h
[33] = Solubility of the compound in fed-state simulated intestinal fluid at pH 6.5; format: ADME

Chain of Cytochrome P450 2D6 (P10635 whole entry): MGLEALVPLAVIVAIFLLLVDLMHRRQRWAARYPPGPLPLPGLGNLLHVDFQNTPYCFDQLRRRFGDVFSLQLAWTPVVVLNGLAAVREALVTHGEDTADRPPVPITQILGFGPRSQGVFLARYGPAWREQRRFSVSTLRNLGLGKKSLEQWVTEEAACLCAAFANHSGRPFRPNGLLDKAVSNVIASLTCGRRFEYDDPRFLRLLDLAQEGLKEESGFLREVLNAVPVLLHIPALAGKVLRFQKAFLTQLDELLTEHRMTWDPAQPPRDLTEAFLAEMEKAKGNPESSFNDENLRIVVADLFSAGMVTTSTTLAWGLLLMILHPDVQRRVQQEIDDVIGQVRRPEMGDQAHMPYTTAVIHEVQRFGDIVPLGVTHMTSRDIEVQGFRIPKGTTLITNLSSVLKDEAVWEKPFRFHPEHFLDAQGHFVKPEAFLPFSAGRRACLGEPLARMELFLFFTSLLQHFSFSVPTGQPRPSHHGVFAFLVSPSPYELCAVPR
Chain of Cytochrome P450 3A4 (P08684 whole entry): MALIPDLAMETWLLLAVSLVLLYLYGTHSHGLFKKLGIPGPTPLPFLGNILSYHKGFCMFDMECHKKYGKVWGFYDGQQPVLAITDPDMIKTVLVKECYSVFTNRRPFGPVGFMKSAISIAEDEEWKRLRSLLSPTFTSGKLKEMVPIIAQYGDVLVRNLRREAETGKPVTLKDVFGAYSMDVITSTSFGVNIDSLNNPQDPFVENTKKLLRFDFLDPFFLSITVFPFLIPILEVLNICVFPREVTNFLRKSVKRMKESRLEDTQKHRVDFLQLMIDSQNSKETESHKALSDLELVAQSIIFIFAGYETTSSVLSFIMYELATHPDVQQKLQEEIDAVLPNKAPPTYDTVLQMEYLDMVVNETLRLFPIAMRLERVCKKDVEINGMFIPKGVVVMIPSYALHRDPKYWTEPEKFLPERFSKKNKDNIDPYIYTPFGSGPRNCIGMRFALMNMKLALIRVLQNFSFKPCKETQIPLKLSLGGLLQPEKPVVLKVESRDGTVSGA
Chain of Cytochrome P450 2C9 (P11712 whole entry, canonical isoform): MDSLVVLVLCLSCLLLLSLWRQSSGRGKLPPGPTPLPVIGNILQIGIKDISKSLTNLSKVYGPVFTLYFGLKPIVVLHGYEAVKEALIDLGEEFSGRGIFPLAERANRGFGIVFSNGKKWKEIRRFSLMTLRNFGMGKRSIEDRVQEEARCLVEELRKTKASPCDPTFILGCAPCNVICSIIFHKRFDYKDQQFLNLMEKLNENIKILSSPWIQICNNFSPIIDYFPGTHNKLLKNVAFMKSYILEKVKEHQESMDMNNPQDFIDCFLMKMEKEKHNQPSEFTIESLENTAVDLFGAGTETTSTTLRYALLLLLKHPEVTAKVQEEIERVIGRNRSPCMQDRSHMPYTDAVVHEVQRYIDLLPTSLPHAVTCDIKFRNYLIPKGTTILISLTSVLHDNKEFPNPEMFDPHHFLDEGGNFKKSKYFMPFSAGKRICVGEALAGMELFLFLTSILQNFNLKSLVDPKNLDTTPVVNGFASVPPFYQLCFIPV
Chain of Cytochrome P450 2C19 (P33261 whole entry): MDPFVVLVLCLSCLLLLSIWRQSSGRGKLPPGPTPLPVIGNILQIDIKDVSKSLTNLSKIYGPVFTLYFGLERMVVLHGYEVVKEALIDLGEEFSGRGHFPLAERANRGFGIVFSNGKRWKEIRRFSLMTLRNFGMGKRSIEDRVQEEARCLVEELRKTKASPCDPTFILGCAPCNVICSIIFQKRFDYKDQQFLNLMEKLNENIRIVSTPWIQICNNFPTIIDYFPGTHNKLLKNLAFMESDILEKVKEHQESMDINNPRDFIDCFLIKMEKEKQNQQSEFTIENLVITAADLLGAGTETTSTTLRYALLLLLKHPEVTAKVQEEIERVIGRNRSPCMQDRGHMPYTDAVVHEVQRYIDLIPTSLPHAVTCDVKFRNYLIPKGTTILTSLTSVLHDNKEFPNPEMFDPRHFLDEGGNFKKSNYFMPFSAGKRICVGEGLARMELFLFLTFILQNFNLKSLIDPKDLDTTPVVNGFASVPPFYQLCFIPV
Chain of Voltage-gated inwardly rectifying potassium channel KCNH2 (Q12809 whole entry): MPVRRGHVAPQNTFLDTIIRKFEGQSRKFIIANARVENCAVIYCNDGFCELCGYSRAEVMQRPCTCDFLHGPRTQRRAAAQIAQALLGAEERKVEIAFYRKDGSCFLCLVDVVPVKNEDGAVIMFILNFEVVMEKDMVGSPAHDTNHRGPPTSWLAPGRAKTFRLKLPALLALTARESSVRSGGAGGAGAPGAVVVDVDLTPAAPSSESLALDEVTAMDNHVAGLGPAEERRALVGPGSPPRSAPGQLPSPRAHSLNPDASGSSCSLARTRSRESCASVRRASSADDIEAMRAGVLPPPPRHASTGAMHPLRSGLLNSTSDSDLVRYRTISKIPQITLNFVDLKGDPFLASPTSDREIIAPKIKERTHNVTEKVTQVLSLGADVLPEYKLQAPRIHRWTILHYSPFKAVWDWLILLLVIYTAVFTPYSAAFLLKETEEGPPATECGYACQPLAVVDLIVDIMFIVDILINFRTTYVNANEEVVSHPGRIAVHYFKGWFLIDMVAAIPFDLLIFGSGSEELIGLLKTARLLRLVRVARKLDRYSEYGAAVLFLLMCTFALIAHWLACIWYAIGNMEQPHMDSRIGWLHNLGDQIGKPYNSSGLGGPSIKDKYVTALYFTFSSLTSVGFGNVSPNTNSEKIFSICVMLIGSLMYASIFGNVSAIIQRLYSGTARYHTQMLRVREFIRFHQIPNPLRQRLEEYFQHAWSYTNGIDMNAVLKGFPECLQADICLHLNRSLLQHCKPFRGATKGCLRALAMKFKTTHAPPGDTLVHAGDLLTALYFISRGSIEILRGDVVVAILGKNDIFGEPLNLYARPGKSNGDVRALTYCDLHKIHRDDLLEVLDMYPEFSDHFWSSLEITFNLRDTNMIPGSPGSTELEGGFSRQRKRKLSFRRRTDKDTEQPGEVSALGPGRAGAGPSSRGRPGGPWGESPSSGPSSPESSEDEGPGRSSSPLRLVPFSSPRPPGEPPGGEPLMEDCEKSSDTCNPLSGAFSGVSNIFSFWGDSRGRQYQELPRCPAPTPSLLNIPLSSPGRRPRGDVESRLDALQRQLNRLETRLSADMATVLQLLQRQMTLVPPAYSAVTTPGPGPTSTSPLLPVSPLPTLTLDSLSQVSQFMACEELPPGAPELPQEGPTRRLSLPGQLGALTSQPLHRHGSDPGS

SMILES | INH (Cytochrome P450 2C9) | Activity [2] | Activity (Streptococcus pneumoniae) | Activity (Klebsiella pneumoniae) | Activity (Haemophilus influenzae [3]) | Activity (Escherichia coli [4]) | INH (Cytochrome P450 1A2) | hepatocyte CLint at 1 µM [6] | solubility at 24 h [7] | Activity (Staphylococcus aureus) | MIC [8] | Activity (Pseudomonas aeruginosa [10]) | Activity [11] | Activity [13] | Papp B→A [14] | fraction unbound at 18 h, 20 µM [15] | INH (Cytochrome P450 2D6) | Papp A→B [16] | Activity (Pseudomonas aeruginosa [17]) | Activity (Haemophilus influenzae [18]) | also measured
Cn1ncc(C(=O)N2CCC(Nc3cc(=O)n(C)c4ccccc34)CC2)c1Cl | > 30 µM | inactive | inactive | inactive | inactive | inactive | > 30 µM | 8 µL/min/1e6 cells | 78 µM (≈ 31.2 µg/mL) | inactive | 25 µM (≈ 10 µg/mL) | inactive | inactive | inactive | 23 ×10⁻⁶ cm/s | 0.03 | > 30 µM | 4 ×10⁻⁶ cm/s | inactive | inactive | half-life [1]: 1.3 h; bioavailability [5]: 100%; AUC(0-inf) [9]: 19 µM·h; half-life [12]: 1.1 h; C0 [19]: 5.4 µM; clearance [20]: 24.8 mL/min/kg; INH (Cytochrome P450 2C19): > 30 µM; MCC at 72 h [21]: > 100 µM; Activity (Candida albicans): inactive; Cmax [22]: 7 µM; logD [23]: 2; Vd [24]: 1.2 L/kg; Activity (Escherichia coli [25]): inactive; microsomal CLint at 1 µM [26]: 14 µL/min/mg; IC50 [27]: 0.14 µM; IC50 (Adenosine receptor A1): 8 µM; AUC(0-inf) [28]: 3.4 µM·h; IC50 [29]: > 33 µM; INH (Cytochrome P450 3A4): > 30 µM
Cc1onc(C(=O)N2CCC(Nc3cc(=O)n(C)c4cc(F)c(F)cc34)CC2)c1C | > 30 µM | inactive | inactive | inactive | inactive | inactive | > 30 µM | 17 µL/min/1e6 cells | 28 µM (≈ 11.7 µg/mL) | inactive | 0.78 µM (≈ 0.325 µg/mL) | inactive | inactive | inactive | 21 ×10⁻⁶ cm/s | 0.05 | > 30 µM | 22 ×10⁻⁶ cm/s | inactive | inactive | fold change (FC) [30]: 165; IC50 [31]: 7.02 µM; MIC [32]: 100 µM (≈ 41.6 µg/mL); solubility [33]: 91 µM (≈ 37.9 µg/mL); INH (Cytochrome P450 2C19): > 30 µM; MCC at 72 h [21]: > 16 µM; Activity (Candida albicans): inactive; logD [23]: 2.3; Activity (Escherichia coli [25]): inactive; microsomal CLint at 1 µM [26]: 49 µL/min/mg; IC50 [27]: 0.038 µM; IC50 (Adenosine receptor A1): 8 µM; INH (Cytochrome P450 3A4): > 30 µM
